Screening results (PubChem BioAssay)
Only some compounds are listed: those with a hit (about 2.1% of all), similar ones and a draw of the others.
Statin myotox sup – suppression of simvastatin myotoxicity. rescue of ATP level, % at 7.49 µM. C2C12 myotubes + simvastatin, ATP luminescence, 48 h; scaled: DMSO 0, geranylgeraniol control 100. hit rate 0.78% among 330,000;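 active = mean ATP rescue above about 67%, or every replicate alone reaching that limit, limit read from the data, passing the limit was not always enough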;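 also: myotubes were challenged with 10 µM simvastatin during compound exposure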
Xi reactivation – activators of X-chromosome reactivation in mouse fibroblasts | XiGFP mouse fibroblasts, % GFP-positive cells imaging, 3 d; cells co-treated with 5-aza-dC sensitizer; scaled so ellipticine positive control = 100% | activation, % at 7.58 µM | hit rate 0.055% among 360,000;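 active = mean normalized replicate activation at least 10% and every replicate at or above 10%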;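 also: 0% = median of on-plate neutral control wells and 100% = ellipticine 6 µM median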
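System: SV40-immortalized XiGFP fibroblast cells, line 68-5-11 / Incubation: 3-day compound exposure, then 15 min fixation at room temperature / Compound: single concentration per compound, delivered by pin transfer / Buffer or medium: DMEM plus 5-aza-dC sensitizer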
DENV2 CPE rescue – inhibitors of DENV2 cytopathic effect. DENV2-infected cells, cytopathic effect rescue, plate reader. CPE inhibition, % at 9.99 µM. hit rate 1.7% among 350,000; in the data active = CPE inhibition above about 20%, passing the limit was not always enough; tested in BHK-21 cells;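 also: 0% = median of neutral control wells and 100% = median of positive control wells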
Cneo AK release – causes C. neoformans cell lysis. hit rate 0.2% among 360,000. adenylate kinase release luminescence, 4 h; normalised: neutral wells 0, clomiphene wells 100. AID 651654. lysis activity, % at 15 µM;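 active = mean lysis activity across replicates of at least 80%, whatever share of replicates individually reach that level; inactive = mean lysis activity below 80%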
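Test system: log-phase Cryptococcus neoformans yeast cells. Input: 5 × 10^6 yeast cells/mL. Medium: fresh YPD growth medium. Doses: single dose. Incubation: static 4 h at 37 °C with compound, 1 h detection. Measured by: luminescent adenylate kinase detection reagent. Read-out: signal increase indicating cell lysis. Benchmarks: Clomiphene.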
Active calls of the source: *; nt = no result given; ! = not confirmed by another sample.

SMILES | Statin myotox sup | Xi reactivation | DENV2 CPE rescue | Cneo AK release
Cc1cc(NC(=O)c2ccc([N+](=O)[O-])cc2)n(CCC#N)n1 | 3 | 0 | 43* | 3
O=C(/C=C/c1ccc(Cl)cc1)N1CCN(c2c(Cl)cccc2[N+](=O)[O-])CC1 | nt | 0 | -4 | 0
CCC(=O)Nc1ccc2c(c1)OC[C@@H](C)N(C(=O)C1CC1)C[C@H](C)[C@H](OC)CN(C)C2=O | nt | 0 | 36* | nt
CC(C)NC(=O)N1[C@H](C#N)[C@@H](c2ccc(-c3ccc(F)cc3)cc2)[C@@H]1CO | 76* | 2 | -1 | -3
CCOCc1nnc(NC(=O)c2cc(OC)c(OC)c(OC)c2)s1 | -4 | 0 | -6 | -3
COc1ccc(C(=O)Nc2cccc(/C=C(\CCC(=O)O)c3nc4ccccc4s3)c2)cc1 | -10 | 1 | -6 | -2
CNC[C@H]1Oc2c(NC(=O)Nc3ccc(OC)cc3)cccc2C(=O)N([C@H](C)CO)C[C@@H]1C | 2 | -1 | -7 | 39
O=C(NCCN1CCCC1)C1CCC(=O)N(CCCN2CCOCC2)C1 (stereo not given) | 1 | 0 | 35* | -2
CO[C@H]1CN(C)C(=O)c2ccc(NC(C)=O)cc2OC[C@H](C)N(Cc2nccs2)C[C@H]1C | 11 | 1 | -2 | -1
O=C(Nc1ccc2nc3n(c(=O)c2c1)CCCCC3)c1c(F)ccc([N+](=O)[O-])c1F | 204* | 0 | -1 | -1
COC(=O)Cn1c(C(=O)N(C)C)cc2c1C[C@H]1CN(C(=O)c3ccccc3)[C@@](Cc3ccc(F)cc3)(C(=O)OC)[C@@H]21 | nt | 0 | 63* | nt
C[C@H](CO)N1C[C@H](C)[C@@H](CN(C)C(=O)C2CCC2)Oc2cc(C3=CCCC3)ccc2S1(=O)=O | -16 | -1 | 32* | -1
CCC(C(=O)Nc1c(C)cccc1C)n1c(-c2cnc(C)cn2)nc2ccccc21 (stereo not given) | nt | 0 | 3 | nt
O=C(C[C@H]1CC[C@@H]2[C@H](COC[C@H](O)CN2C(=O)c2cc(Cl)cc(Cl)c2)O1)N1CCc2ccccc2C1 | 12 | 0 | 2 | -1
Cc1nnc(SCC(=O)NC2CCCc3ccccc32)n1-c1ccccc1 (stereo not given) | nt | 0 | 83* | nt
C[C@H]1CCCCO[C@@H](CN(C)C(=O)Nc2ccc(C(F)(F)F)cc2)[C@@H](C)CN([C@@H](C)CO)C(=O)c2cc(NS(=O)(=O)c3ccc(F)cc3)ccc2O1 | nt | 0 | 76* | 9
O=C(c1ccc2c(c1)OCO2)N1CCCCN2[C@H](C1)[C@H](c1ccc(-c3ccccc3)cc1)[C@@H]2CO | nt | 0 | -2 | 5
C[C@H](CO)N1C[C@H](C)[C@@H](CN(C)C)Oc2cc(C#Cc3cccc(F)c3)ccc2S1(=O)=O | -7 | -1 | -7 | 2
CC(C)NC(=O)N(C)C[C@@H]1Oc2cc(C3=CCCC3)ccc2S(=O)(=O)N([C@H](C)CO)C[C@@H]1C | 14 | -1 | 47* | -1
Cc1ccc(S(=O)(=O)Nc2ccc3c(c2)C(=O)N([C@H](C)CO)C[C@H](C)[C@H](CN(C)S(=O)(=O)c2c(C)noc2C)OCCCC[C@H](C)O3)cc1 | nt | 0 | 31* | 4
O=C(CN1C(=O)CCS(=O)(=O)c2ccccc21)NCc1ccc2c(c1)OCO2 | 7 | nt | nt | nt
CC(C)NC(=O)Nc1ccc2c(c1)CC(=O)N([C@H](C)CO)C[C@H](C)[C@H](CN(C)Cc1ccc(-c3ccccc3)cc1)O2 | 27 | -1 | 28* | 4
CCCOc1ccc(/C=c2\sc3nc(-c4ccco4)nn3c2=O)cc1OCC | 98* | nt | nt | -2
Cc1ccc(S(=O)(=O)N2CCN(S(=O)(=O)c3cccs3)CC2)cc1 | -2 | 0 | -4 | 3
C[C@@H]1CN([C@@H](C)CO)C(=O)Cc2cc(NC(=O)c3ccncc3)ccc2O[C@H]1CN(C)S(=O)(=O)c1cccs1 | -1 | -1 | 24* | -4
SMILES | Statin myotox sup | Xi reactivation | DENV2 CPE rescue | Cneo AK release
Cc1cc(C(=O)Nc2cccc3c2O[C@@H](CN(C)S(=O)(=O)c2c(C)noc2C)[C@@H](C)CN([C@H](C)CO)C3=O)n(C)n1 | -4 | 0 | 0 | -5
CCOC(=O)C1CCN(C(C(=O)NC2CCCCC2)c2ccc(OC)cc2)CC1 (stereo not given) | -5 | nt | nt | 2
CC(C)CCNC(=O)C1CCN(c2nc3ccccc3o2)CC1 | 25 | nt | nt | 2
CC(C)(C)C(=O)Nc1ccc(C(=O)NCc2cccnc2)cc1 | 114* | nt | nt | -1
CCOc1ccc(NS(=O)(=O)c2ccc(C(=O)NCc3cccnc3)cc2)cc1 | 26 | 0 | -3 | nt
O=C(Nc1cccc(Cl)c1)N1[C@@H]2CNC[C@H]1C2c1ccc(-c2ccccc2)cc1 (stereo not given in full) | nt | 0 | 67*! | nt
COc1ccc(C)cc1Nc1n[n+](-c2ccccc2)c(-c2ccc(OC)c(OC)c2OC)s1 | 1 | 0 | 92* | 2
COCC(C)n1c(C)cc(C(=O)COC(=O)c2cc(=O)[nH]c3ccccc23)c1C (stereo not given) | 11 | 2 | 1 | -5
